Data: ChEMBL document CHEMBL3351818, “Synthesis and biological evaluation of novel 3,4-diaryl-1,2,5-selenadiazol analogues of combretastatin A-4” (Eur J Med Chem, 2014)
One block for each molecule: values may come before it. Calls of active or inactive are those of the source. The calls are words filed in the database; no cut-off is given here.

Assays:
[1] = Antiproliferative activity against human SGC7901 cells after 72 hrs by MTT assay; format: functional, cell-based; details: SGC-7901, 72 h
Outline: (§1)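 Cells were seeded at 1–3 × 10⁴/well, depending on growth rate, and grown 24 h. Triplicate wells were then exposed to agents for 72 h at 37 °C in 5% CO₂. IC50 is the concentration giving 50% absorbance reduction versus vehicle, averaged from ≥3 independent experiments. SGC-7901 and HT-1080 were cultured in RPMI-1640 with 10% FBS.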

[2] = Antiproliferative activity against human HT1080 cells after 72 hrs by MTT assay; format: functional, cell-based; details: HT-1080, 72 h; outline: as §1
KB = assay: Antiproliferative activity against human KB cells after 72 hrs by MTT assay; format: functional, cell-based; outline: as §1
[3] = Cell cycle arrest in human HT1080 cells assessed as accumulation at S phase at 25 nM after 24 hrs using propidium iodide staining by FACScan flow cytometry (reference value: 18.56 %); format: functional, cell-based; details: HT-1080
Outline: (§2)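 HT-1080 cells (8 × 10⁴) exposed 24 h to test agent or 0.05% DMSO vehicle. Harvested by centrifugation, PBS-washed, fixed in ice-cold 70% ethanol, then RNase-treated 30 min at 37 °C. Propidium iodide 50 µg/mL applied 30 min at 4 °C in the dark before FACScan flow cytometry. Repeated at least three times.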

[4] = Cell cycle arrest in human HT1080 cells assessed as accumulation at S phase at 150 nM after 24 hrs using propidium iodide staining by FACScan flow cytometry (reference value: 18.56 %); format: functional, cell-based; details: HT-1080; outline: as §2
[5] = Cell cycle arrest in human HT1080 cells assessed as accumulation at G0/G1 phase at 25 nM after 24 hrs using propidium iodide staining by FACScan flow cytometry (Rvb =52.17 %); format: functional, cell-based; details: HT-1080; outline: as §2
HT-1080 [6] = assay: Disruption of microtubule network in human HT1080 cells assessed as cell rounding at 2 times IC50 after 12 hrs by immunofluorescence staining method; format: cell-based
Outline: (§3)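 HT-1080 cells seeded at 1 × 10⁴/well, grown 24 h, then given vehicle or agent for 12 h. Fixed in 4% formaldehyde/PBS 30 min at −20 °C, permeabilised with 0.1% Triton X-100 5 min, and blocked with 5% BSA. Anti-α-tubulin (1:100) applied overnight at 4 °C, then FITC anti-mouse secondary (1:1000) 3 h at 37 °C, with DAPI counterstain.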

[7] = Cell cycle arrest in human HT1080 cells assessed as accumulation at G0/G1 phase at 50 nM after 24 hrs using propidium iodide staining by FACScan flow cytometry (Rvb =52.17 %); format: functional, cell-based; details: HT-1080; outline: as §2
[8] = Cell cycle arrest in human HT1080 cells assessed as accumulation at S phase at 50 nM after 24 hrs using propidium iodide staining by FACScan flow cytometry (reference value: 18.56 %); format: functional, cell-based; details: HT-1080; outline: as §2
[9] = Cell cycle arrest in human HT1080 cells assessed as accumulation at sub-G1 phase at 75 nM after 24 hrs using propidium iodide staining by FACScan flow cytometry; format: functional, cell-based; details: HT-1080; outline: as §2
Tubulin (Homo sapiens) [10] = molecular target: T1, Tubulin (Homo sapiens) (UniProt P68371+Q9H4B7+P0DPH7+P68366+Q13509+Q71U36+P04350+Q3ZCM7+P07437+P68363+Q9BQE3+Q6PEY2+Q13885+Q9BVA1+Q9BUF5); assay: Inhibition of tubulin (unknown origin) polymerization at 4 uM measured for 90 mins by fluorescence assay; format: protein-complex assay
[11] = Cell cycle arrest in human HT1080 cells assessed as accumulation at sub-G1 phase at 150 nM after 24 hrs using propidium iodide staining by FACScan flow cytometry; format: functional, cell-based; details: HT-1080; outline: as §2
[12] = Cell cycle arrest in human HT1080 cells assessed as accumulation at sub-G1 phase at 25 nM after 24 hrs using propidium iodide staining by FACScan flow cytometry; format: functional, cell-based; details: HT-1080; outline: as §2
[13] = Cell cycle arrest in human HT1080 cells assessed as accumulation at G0/G1 phase at 100 nM after 24 hrs using propidium iodide staining by FACScan flow cytometry (Rvb =52.17 %); format: functional, cell-based; details: HT-1080; outline: as §2
HT-1080 [14] = assay: Disruption of microtubule network in human HT1080 cells assessed as cell detachment at 2 times IC50 after 12 hrs by immunofluorescence staining method; format: cell-based; outline: as §3
[15] = Cell cycle arrest in human HT1080 cells assessed as accumulation at S phase at 75 nM after 24 hrs using propidium iodide staining by FACScan flow cytometry (reference value: 18.56 %); format: functional, cell-based; details: HT-1080; outline: as §2
[16] = Cell cycle arrest in human HT1080 cells assessed as accumulation at sub-G1 phase at 100 nM after 24 hrs using propidium iodide staining by FACScan flow cytometry; format: functional, cell-based; details: HT-1080; outline: as §2
[17] = Cell cycle arrest in human HT1080 cells assessed as accumulation at S phase at 100 nM after 24 hrs using propidium iodide staining by FACScan flow cytometry (reference value: 18.56 %); format: functional, cell-based; details: HT-1080; outline: as §2
HT-1080 [18] = assay: Disruption of microtubule network in human HT1080 cells assessed as loss of the radial distribution of structured microtubules at 2 times IC50 after 12 hrs by immunofluorescence staining method; format: cell-based; outline: as §3
[19] = Cell cycle arrest in human HT1080 cells assessed as accumulation at G2/M phase at 75 nM after 24 hrs using propidium iodide staining by FACScan flow cytometry (reference value: 29.27 %); format: functional, cell-based; details: HT-1080; outline: as §2
[20] = Cell cycle arrest in human HT1080 cells assessed as accumulation at G2/M phase at 150 nM after 24 hrs using propidium iodide staining by FACScan flow cytometry (reference value: 29.27 %); format: functional, cell-based; details: HT-1080; outline: as §2
Tubulin (Homo sapiens) [21] = molecular target: T1, Tubulin (Homo sapiens); assay: Inhibition of tubulin (unknown origin) polymerization at 1 uM measured for 90 mins by fluorescence assay; format: protein-complex assay
[22] = Cell cycle arrest in human HT1080 cells assessed as accumulation at G2/M phase at 100 nM after 24 hrs using propidium iodide staining by FACScan flow cytometry (reference value: 29.27 %); format: functional, cell-based; details: HT-1080; outline: as §2
[23] = Cell cycle arrest in human HT1080 cells assessed as accumulation at G0/G1 phase at 150 nM after 24 hrs using propidium iodide staining by FACScan flow cytometry (Rvb =52.17 %); format: functional, cell-based; details: HT-1080; outline: as §2
[24] = Cell cycle arrest in human HT1080 cells assessed as accumulation at G0/G1 phase at 75 nM after 24 hrs using propidium iodide staining by FACScan flow cytometry (Rvb =52.17 %); format: functional, cell-based; details: HT-1080; outline: as §2
[25] = Cell cycle arrest in human HT1080 cells assessed as accumulation at sub-G1 phase at 50 nM after 24 hrs using propidium iodide staining by FACScan flow cytometry; format: functional, cell-based; details: HT-1080; outline: as §2
Tubulin (Homo sapiens) [26] = molecular target: T1, Tubulin (Homo sapiens); assay: Inhibition of tubulin (unknown origin) polymerization measured for 90 mins by fluorescence assay; format: protein-complex assay
Tubulin (Homo sapiens) [27] = molecular target: T1, Tubulin (Homo sapiens); assay: Inhibition of tubulin (unknown origin) polymerization at 8 uM measured for 90 mins by fluorescence assay; format: protein-complex assay
Tubulin (Homo sapiens) [28] = molecular target: T1, Tubulin (Homo sapiens); assay: Inhibition of tubulin (unknown origin) polymerization at 2 uM measured for 90 mins by fluorescence assay; format: protein-complex assay
[29] = Cell cycle arrest in human HT1080 cells assessed as accumulation at G2/M phase at 50 nM after 24 hrs using propidium iodide staining by FACScan flow cytometry (reference value: 29.27 %); format: functional, cell-based; details: HT-1080; outline: as §2
[30] = Cell cycle arrest in human HT1080 cells assessed as accumulation at G2/M phase at 25 nM after 24 hrs using propidium iodide staining by FACScan flow cytometry (reference value: 29.27 %); format: functional, cell-based; details: HT-1080; outline: as §2
[31] = Cell cycle arrest in human HT1080 cells assessed as accumulation at G2/M phase after 24 hrs using propidium iodide staining by FACScan flow cytometry; format: functional, cell-based; details: HT-1080; outline: as §2

IC50 (KB): 0.93 µM
Compound: CCOc1ccc(-c2n[se]nc2-c2cc(OC)c(OC)c(OC)c2)cc1Br
IC50 [1]: 12.8 µM
IC50 [2]: 3.46 µM

Compound: COc1ccc(-c2n[se]nc2-c2ccc3c(c2)OCO3)cc1
IC50 [1]: 8.28 µM
IC50 [2]: > 30 µM
IC50 (KB): 5.21 µM

Compound: COc1cc(-c2n[se]nc2-c2ccc(O)c(Br)c2)cc(OC)c1OC
IC50 [1]: > 30 µM
IC50 [2]: 16.4 µM
IC50 (KB): 4.8 µM

IC50 (KB): 0.011 µM
Compound: COc1ccc(-c2n[se]nc2-c2cc(OC)c(OC)c(OC)c2)cc1N
IC50 [1]: 0.021 µM
IC50 [2]: 0.026 µM

Compound: COc1cc(-c2n[se]nc2-c2cccc(O)c2)cc(OC)c1OC
IC50 [1]: > 30 µM
IC50 [2]: 5.98 µM
IC50 (KB): > 30 µM

inhibition (Tubulin (Homo sapiens) [10]): 65%
inhibition (Tubulin (Homo sapiens) [21]): 20.4%
IC50 (KB): 0.0039 µM
inhibition (Tubulin (Homo sapiens) [26]): Dose-dependent effect
inhibition (Tubulin (Homo sapiens) [27]): 97.6%
inhibition (Tubulin (Homo sapiens) [28]): 48.8%
Compound: COc1ccc(-c2n[se]nc2-c2cc(OC)c(OC)c(OC)c2)cc1O
Activity [3]: 3.1%
IC50 [1]: 0.019 µM
Activity [4]: 5.82%
Activity [5]: 3.93%
Activity (HT-1080 [6]): Active
Activity [7]: 49.1%
Activity [8]: 16%
Activity [9]: 4.39%
Activity [11]: 10.9%
Activity [12]: 15.7%
Activity [13]: 5.46%
Activity (HT-1080 [14]): Active
Activity [15]: 13.3%
Activity [16]: 18.1%
Activity [17]: 4.07%
Activity (HT-1080 [18]): Active
Activity [19]: 45.2%
Activity [20]: 80.7%
Activity [22]: 72.4%
Activity [23]: 2.61%
IC50 [2]: 0.021 µM
Activity [24]: 37.2%
Activity [25]: 2.47%
Activity [29]: 32.4%
Activity [30]: 71.9%
Activity [31]: Dose-dependent effect

IC50 (KB): > 30 µM
Compound: COc1ccc(-c2n[se]nc2-c2cc(OC)c(OC)c(OC)c2)cc1OCc1ccccc1
IC50 [1]: > 30 µM
IC50 [2]: > 30 µM

IC50 (KB): 10.1 µM
Compound: COc1ccc(-c2n[se]nc2-c2cc(OC)c(OC)c(OC)c2)cc1[N+](=O)[O-]
IC50 [1]: > 30 µM
IC50 [2]: 24.8 µM

Compound: COc1ccc(-c2n[se]nc2-c2ccc3c(c2)OCO3)cc1[N+](=O)[O-]
IC50 [1]: > 30 µM
IC50 [2]: > 30 µM
IC50 (KB): > 30 µM

IC50 (KB): 0.099 µM
Compound: CCOc1ccc(-c2n[se]nc2-c2cc(OC)c(OC)c(OC)c2)cc1N
IC50 [1]: 0.14 µM
IC50 [2]: 10.1 µM

IC50 (KB): 0.42 µM
Compound: CCOc1ccc(-c2n[se]nc2-c2cc(OC)c(OC)c(OC)c2)cc1
IC50 [1]: 0.23 µM
IC50 [2]: 0.16 µM
